From ChEMBL document CHEMBL1128298, “Synthesis and evaluation of pharmacological and pharmacokinetic properties of monopropyl analogs of 5-, 7-, and 8-[[(trifluoromethyl)sulfonyl]oxy]-2-aminotetralins: central dopamine and serotonin receptor activity” (J Med Chem, 1995)
pKi: −log10 of the molar value. Active and inactive are the calls of the source. The calls are words filed in the database; no cut-off is given here.

How the values were obtained:
[1] = target: T1, 5-hydroxytryptamine receptor 1A (Mus musculus, UniProt Q64264); assay: In vitro binding affinity towards 5-hydroxytryptamine 1A receptor by using [3H]-8-OH-DPAT as radioligand
T1 sequence (Q64264 whole entry): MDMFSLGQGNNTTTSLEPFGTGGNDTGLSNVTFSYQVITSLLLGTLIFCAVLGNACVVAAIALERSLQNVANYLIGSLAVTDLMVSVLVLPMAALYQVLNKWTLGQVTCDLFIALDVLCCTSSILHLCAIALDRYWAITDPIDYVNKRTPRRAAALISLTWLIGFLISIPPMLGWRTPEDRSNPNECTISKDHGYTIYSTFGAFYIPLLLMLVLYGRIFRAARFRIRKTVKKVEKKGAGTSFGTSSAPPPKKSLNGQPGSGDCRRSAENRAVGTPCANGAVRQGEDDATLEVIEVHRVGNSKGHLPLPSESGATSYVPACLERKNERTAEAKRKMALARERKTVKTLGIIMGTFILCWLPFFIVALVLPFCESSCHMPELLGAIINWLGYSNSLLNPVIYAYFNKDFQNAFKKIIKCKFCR
Outline: (§1)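 Radioligand competition binding at cloned mammalian receptors expressed in CHO-K1 cells, 1 h at room temperature, pH 7.4. Ligands: 5-HT1A [3H]-8-OH-DPAT 1 nM in 50 mM Tris/10 mM MgCl2. 5-HT1Dα/β [3H]-5-HT 1.7 nM in Tris/MgCl2/EDTA/0.1% ascorbate. D2 [3H]U86170 1 nM in 20 mM HEPES/10 mM MgSO4. D3 [3H]spiperone 0.5 nM in HEPES/MgCl2/NaCl/EDTA. Filtration and scintillation counting; 11 concentrations in duplicate; IC50 by nonlinear fit converted to Ki via Cheng–Prusoff.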

[2] = target: T2, 5-hydroxytryptamine receptor 1D (Homo sapiens, UniProt P28221); assay: In vitro binding affinity towards 5-hydroxytryptamine 1D receptor alpha by using [3H]-5-HT as radioligand
[3] = target: T2, 5-hydroxytryptamine receptor 1D; assay: In vitro binding affinity towards 5-HT1D alpha receptor by using [3H]5-HT as radioligand; outline: as §1
D(2) dopamine receptor [4] = target: T3, D(2) dopamine receptor (Homo sapiens, UniProt P14416); assay: In vitro binding affinity towards dopamine D2 receptor by using [3H]U-86170 as radioligand; outline: as §1
D(3) dopamine receptor = D(3) dopamine receptor (Homo sapiens, UniProt P35462); assay: In vitro binding affinity towards Dopamine receptor D3 by using [3H]spiperone as radioligand
Outline: as §1, with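 “7.4.” for “7.4. Ligands: 5-HT1A [3H]-8-OH-DPAT 1 nM in 50 mM Tris/10 mM MgCl2. 5-HT1Dα/β [3H]-5-HT 1.7 nM in Tris/MgCl2/EDTA/0.1% ascorbate.”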

Rattus norvegicus [5] = assay: uM/kg; format: functional
Rattus norvegicus [6] = species: Rattus norvegicus; assay: post-synaptic activity was determined by locomotor activity (LMA) in reserpine pretreated rats and no. of counts/30 min was reported (***p<0.005); format: functional
Rattus norvegicus [7] = assay: (§2) […] decrease in the accumulation of 5-HTP (5-uM/Kg; format: functional, organism-based
Rattus norvegicus [8] = assay: […] decrease in the accumulation of DOPA (3,4-dihydroxyphenylalanine) in rat striatal brain;Inactive at 50 uM/Kg; format: functional, organism-based
Outline: (§3)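 Male Sprague-Dawley rats (200–300 g) pretreated with reserpine 5 mg/kg sc 18 h before test drug. Test drug sc 60 min and NSD 1015 30 min before decapitation. DOPA and 5-HTP in limbic, striatal and hemispheral brain areas determined by HPLC with electrochemical detection. ED50 (µmol/kg) is the dose producing half-maximal decrease, from sigmoidal fit to dose–response curves, with 95% confidence limits.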

Rattus norvegicus [9] = assay: […] decrease in the accumulation of DOPA (3,4-dihydroxyphenylalanine) in rat limbic brain;Inactive at 50 uM/Kg; format: functional, organism-based; outline: as §3
Rattus norvegicus [10] = assay: as §2; format: functional, organism-based; remark: listed apart in the source
Rattus norvegicus [11] = assay: […] decrease in the accumulation of DOPA (3,4-dihydroxyphenylalanine) in rat hemispheral brain;Inactive at 50 uM/Kg; format: functional, organism-based; outline: as §3
[12] = target: T2, 5-hydroxytryptamine receptor 1D; assay: In vitro binding affinity towards 5-hydroxytryptamine 1D receptor alpha by using [3H]5-HT as radioligand
[13] = Plasma clearance was determined for the compound in rats; format: ADME, organism-based; settings: rat
Outline: (§4)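 Rats with arterial catheters, dosed 24 h after surgery. Dosing po by gavage after 18 h fast, or iv; doses 25 µmol/kg po and 5 µmol/kg iv. Blood sampled 5 min–12 h and analysed by GC-MS after dichloromethane extraction at pH 11, in duplicate. Bioavailability from po/iv AUC ratio; half-life estimated graphically from the elimination phase after oral dosing.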

[14] = Oral bioavailability in rat; format: ADME, organism-based; settings: in vivo; outline: as §4
[15] = Plasma half life was determined in rats; format: ADME, organism-based; settings: rat; outline: as §4
D(2) dopamine receptor [16] = target: T3, D(2) dopamine receptor
Rattus norvegicus [17] = assay: […] decrease in the accumulation of DOPA (3,4-dihydroxyphenylalanine) in rat striatal brain; partial response at 50 uM/Kg; format: functional, organism-based; outline: as §3
Rattus norvegicus [18] = assay: […] decrease in the accumulation of DOPA (3,4-dihydroxyphenylalanine) in rat limbic brain; partial response at 50 uM/Kg; format: functional, organism-based; outline: as §3
Rattus norvegicus [19] = species: Rattus norvegicus; assay: […] decrease in the accumulation of 5-HTP (5-Hydroxytryptophan) in rat hemispheral brain; format: functional; outline: as §3
Rattus norvegicus [20] = assay: […] decrease in the accumulation of DOPA (3,4-dihydroxyphenylalanine) in rat hemispheral brain; partial response at 50 uM/Kg; format: functional, organism-based; outline: as §3
D(2) dopamine receptor [21] = target: T3, D(2) dopamine receptor; assay: In vitro binding affinity towards Dopamine receptor D2 by using [3H]spiperone as radioligand
Rattus norvegicus [22] = species: Rattus norvegicus; assay: post-synaptic activity was determined by locomotor activity (LMA) in Non pretreated rats; format: functional
Outline: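 Nonpretreated male Sprague-Dawley rats; test drug sc in the neck or po by gavage, n = 4. Placed singly in photocell motility meters immediately after dosing; activity recorded for 30 min. Results expressed as percent of saline controls.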

Rattus norvegicus [23] = assay: […] decrease in the accumulation of 5-HTP (5-Hydroxytryptophan) in non pretreated rat striatal brain at dose 0.25 umol/kg; format: functional; set-up: scale not given: the % may be the effect or the level left
Outline: (§5)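 Male Sprague-Dawley rats (200–300 g) without reserpine. Test drug sc, or po by gavage after 18 h fast. NSD 1015 decarboxylase inhibition before decapitation. DOPA and 5-HTP in limbic and striatal regions measured by HPLC-electrochemical detection. Results given as percent of saline controls, mean ± SEM, n = 16 controls and 4 treated.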

Rattus norvegicus [24] = assay: […] decrease in the accumulation of DOPA (3,4-dihydroxyphenylalanine) in non pretreated rat striatal brain at dose 0.25 umol/kg; format: functional; set-up: scale not given: the % may be the effect or the level left; outline: as §5
Rattus norvegicus [25] = assay: […] decrease in the accumulation of 5-HTP (5-Hydroxytryptophan) in non pretreated rat limbic brain at dose 0.25 umol/kg; format: functional; set-up: scale not given: the % may be the effect or the level left; outline: as §5
Rattus norvegicus [26] = assay: […] decrease in the accumulation of DOPA (3,4-dihydroxyphenylalanine) in non pretreated rat limbic brain at dose 0.25 umol/kg; format: functional; set-up: scale not given: the % may be the effect or the level left; outline: as §5
Rattus norvegicus [27] = species: Rattus norvegicus; assay: […] decrease in the accumulation of 5-HTP (5-Hydroxytryptophan) in rat striatal brain; format: functional; outline: as §3
Rattus norvegicus [28] = assay: behavioral syndrome(flat body posture and forepaw treading) at 0.25 µmol/kg
Rattus norvegicus [29] = assay: behavioral syndrome(flat body posture and forepaw treading) at 0.25 umol/Kg

D(3) dopamine receptor, sequence (P35462 whole entry): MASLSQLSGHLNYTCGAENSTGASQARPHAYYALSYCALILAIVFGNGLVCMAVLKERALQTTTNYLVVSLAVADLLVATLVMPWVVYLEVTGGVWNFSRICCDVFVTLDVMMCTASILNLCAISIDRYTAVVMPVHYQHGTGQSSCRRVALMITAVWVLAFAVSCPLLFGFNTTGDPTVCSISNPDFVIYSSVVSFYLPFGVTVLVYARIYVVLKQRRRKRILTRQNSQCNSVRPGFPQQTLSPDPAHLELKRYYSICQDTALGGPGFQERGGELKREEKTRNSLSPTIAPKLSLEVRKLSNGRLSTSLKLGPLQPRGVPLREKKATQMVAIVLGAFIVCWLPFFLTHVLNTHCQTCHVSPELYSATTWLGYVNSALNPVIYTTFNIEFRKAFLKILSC
T3 sequence (P14416 whole entry): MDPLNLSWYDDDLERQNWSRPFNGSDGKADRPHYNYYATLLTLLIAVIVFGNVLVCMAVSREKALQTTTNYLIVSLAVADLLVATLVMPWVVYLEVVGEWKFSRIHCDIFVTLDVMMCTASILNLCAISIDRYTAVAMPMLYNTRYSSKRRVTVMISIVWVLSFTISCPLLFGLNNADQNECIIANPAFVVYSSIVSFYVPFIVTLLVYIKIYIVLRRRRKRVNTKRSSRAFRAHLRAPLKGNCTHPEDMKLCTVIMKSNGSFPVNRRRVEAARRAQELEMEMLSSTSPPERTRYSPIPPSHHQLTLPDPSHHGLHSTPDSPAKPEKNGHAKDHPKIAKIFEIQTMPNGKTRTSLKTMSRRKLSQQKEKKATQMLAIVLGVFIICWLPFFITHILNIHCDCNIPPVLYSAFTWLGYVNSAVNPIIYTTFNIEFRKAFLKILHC
T2 sequence (P28221 whole entry): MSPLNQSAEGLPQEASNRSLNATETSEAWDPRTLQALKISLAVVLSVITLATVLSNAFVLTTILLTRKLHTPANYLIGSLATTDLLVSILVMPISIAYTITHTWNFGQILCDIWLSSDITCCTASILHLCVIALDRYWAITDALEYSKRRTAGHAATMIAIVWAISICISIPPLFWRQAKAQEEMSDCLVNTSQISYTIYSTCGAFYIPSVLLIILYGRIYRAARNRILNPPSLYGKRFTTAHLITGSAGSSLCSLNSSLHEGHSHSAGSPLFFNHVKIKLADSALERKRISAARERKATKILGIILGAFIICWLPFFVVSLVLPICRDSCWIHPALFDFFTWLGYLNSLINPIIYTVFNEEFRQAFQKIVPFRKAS

| SMILES | pKi [1] | pKi [2] | pKi (D(3) dopamine receptor) | No. of rats displaying DA syndrome (Rattus norvegicus [5]) | pKi [12] | bioavailability [14] [%] | half-life [15] [h] | pKi (D(2) dopamine receptor [16]) | ED50 (Rattus norvegicus [17]) | ED50 (Rattus norvegicus [18]) | ED50 (Rattus norvegicus [19]) [µmol/kg] | ED50 (Rattus norvegicus [20]) | pKi (D(2) dopamine receptor [21]) | other results |
| --- | --- | --- | --- | --- | --- | --- | --- | --- | --- | --- | --- | --- | --- | --- |
| CCCN[C@@H]1CCc2ccc(OS(=O)(=O)C(F)(F)F)cc2C1.Cl | 6.65 | 6.47 | 6.44 | 4 |  |  |  |  |  |  |  |  |  | pKi [3]: 6.90; pKi (D(2) dopamine receptor [4]): 7.30; Counts/30 min (Rattus norvegicus [6]): 2153; ED50 (Rattus norvegicus [7]): Weak activity; ED50 (Rattus norvegicus [8]): inactive; ED50 (Rattus norvegicus [9]): inactive; ED50 (Rattus norvegicus [10]): Weak activity; ED50 (Rattus norvegicus [11]): inactive |
| CCCN(CCC)C1CCc2cccc(OS(=O)(=O)C(F)(F)F)c2C1 (racemic) | 9.10 | 6.90 | 6.56 |  | 7.92 | 11.2 | 1.5 | 7.21 | Weak activity | Weak activity | 13.8 | Weak activity | < 6.38 | clearance [13]: 57 mL/min/kg |
| CCCNC1CCc2cccc(OS(=O)(=O)C(F)(F)F)c2C1 (racemic) | 8.55 |  | 6.16 |  | 7.82 |  |  | 6.97 |  |  |  |  | < 6.38 |  |
| CCCN(CCC)[C@@H]1CCc2cccc(O)c2C1 | 9.30 |  |  | 0 |  | 2.4 | 1.2 |  | Weak activity | Weak activity | 0.05 | Weak activity |  | Locomotor activity (% of saline control) (Rattus norvegicus [22]): 64%; Control (Rattus norvegicus [23]): 48%; Control (Rattus norvegicus [24]): 80%; Control (Rattus norvegicus [25]): 50%; Control (Rattus norvegicus [26]): 94%; ED50 (Rattus norvegicus [27]): 0.047 µmol/kg; No. of rats with 5-HT syndrome (Rattus norvegicus [28]): 4; No. of rats with 5-HT syndrome (Rattus norvegicus [29]): 4 |
